Measured values from ChEMBL document CHEMBL4118034, “Orbicularisine: A Spiro-Indolothiazine Isolated from Gills of the Tropical Bivalve Codakia orbicularis” (J Nat Prod, 2017).
Activity calls are given as the source filed them. The calls are words filed in the database; no cut-off is given here.

Assays:
[1] = target: CDK2/Cyclin A2 (Homo sapiens) (UniProt P24941+P20248); assay: Inhibition of human CDK2/Cyclin A assessed as residual activity at 16 uM relative to control; type: protein-complex assay
Pseudomonas aeruginosa = assay: Antibacterial activity against Pseudomonas aeruginosa ATCC […] at 2 to 256 ug/ml measured after 24 hrs; type: functional, organism-based
Outline: (§1)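 Stock: 2.7 mg compound in 100 µL DMSO, then diluted with 900 µL distilled water. Working solutions at 256, 128, 64, 32, 16, 8, 4 and 2 µg/mL; 20 µL of each went into 178 µL Mueller-Hinton broth. Inoculum: 2 µL overnight culture at 0.5 McFarland (1.5*10⁸ CFU/mL). Controls: DMSO–water growth and sterility. Incubation 24 h at 37 °C; wells scored by eye as clear or turbid.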

[2] = target: Cyclin-dependent kinase 5/CDK5 activator 1 (Homo sapiens) (UniProt Q00535+Q15078); assay: Inhibition of human CDK5/p25 assessed as residual activity at 16 uM relative to control; type: protein-complex assay
[3] = target: Receptor-interacting serine/threonine-protein kinase 3 (Homo sapiens) (UniProt Q9Y572); assay: Inhibition of human RIPK3 assessed as residual activity at 16 uM relative to control
Enterococcus faecalis = assay: Antibacterial activity against Enterococcus faecalis ATCC 29212 at 2 to 256 ug/ml measured after 24 hrs; type: functional, organism-based; outline: as §1
Streptococcus pneumoniae = assay: Antibacterial activity against Streptococcus pneumoniae ATCC 49619 at 2 to 256 ug/ml measured after 24 hrs; type: functional, organism-based; outline: as §1
Klebsiella pneumoniae = assay: Antibacterial activity against Klebsiella pneumoniae ATCC 700603 at 2 to 256 ug/ml measured after 24 hrs; type: functional, organism-based; outline: as §1
Escherichia coli = assay: Antibacterial activity against Escherichia coli ATCC 35218 at 2 to 256 ug/ml measured after 24 hrs; type: functional, organism-based; outline: as §1
[4] = target: CDK9/cyclin T1 (Homo sapiens) (UniProt O60563+P50750); assay: Inhibition of human CDK9/Cyclin T assessed as residual activity at 16 uM relative to control; type: protein-complex assay
[5] = target: T1, Serine/threonine-protein kinase haspin (Homo sapiens) (UniProt Q8TF76); assay: Inhibition of human haspin assessed as residual activity at 16 uM relative to control
T1 sequence (whole entry): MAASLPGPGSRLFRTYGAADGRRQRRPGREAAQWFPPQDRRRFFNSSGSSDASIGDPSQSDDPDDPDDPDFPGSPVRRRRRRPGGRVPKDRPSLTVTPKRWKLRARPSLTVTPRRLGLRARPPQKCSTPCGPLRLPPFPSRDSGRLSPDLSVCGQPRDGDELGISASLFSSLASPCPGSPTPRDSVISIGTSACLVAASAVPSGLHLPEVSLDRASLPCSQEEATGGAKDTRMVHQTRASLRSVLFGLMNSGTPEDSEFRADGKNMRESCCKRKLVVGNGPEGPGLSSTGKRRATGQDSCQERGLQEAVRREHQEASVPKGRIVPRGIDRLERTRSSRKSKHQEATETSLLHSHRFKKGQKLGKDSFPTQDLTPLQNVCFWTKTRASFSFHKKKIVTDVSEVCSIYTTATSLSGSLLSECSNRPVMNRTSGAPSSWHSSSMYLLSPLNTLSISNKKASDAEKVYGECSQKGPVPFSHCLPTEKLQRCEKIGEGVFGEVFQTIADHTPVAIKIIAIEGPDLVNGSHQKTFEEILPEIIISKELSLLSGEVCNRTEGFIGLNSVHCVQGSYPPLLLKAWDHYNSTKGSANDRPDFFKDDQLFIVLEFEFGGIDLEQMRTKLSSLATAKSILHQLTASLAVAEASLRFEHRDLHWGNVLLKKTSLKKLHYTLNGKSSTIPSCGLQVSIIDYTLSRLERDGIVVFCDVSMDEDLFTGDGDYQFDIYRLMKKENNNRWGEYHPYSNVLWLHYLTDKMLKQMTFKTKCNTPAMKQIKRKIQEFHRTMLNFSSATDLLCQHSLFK

[6] = target: Aurora kinase B (Homo sapiens) (UniProt Q96GD4); assay: Inhibition of human Aurora-B assessed as residual activity at 16 uM relative to control
Leishmania donovani = assay: Inhibition of Leishmania donovani TLK assessed as residual activity at 16 uM relative to control
[7] = target: Serine/threonine-protein kinase pim-1 (Homo sapiens) (UniProt P11309); assay: Inhibition of human Pim1 assessed as residual activity at 16 uM relative to control
[8] = target: Glycogen synthase kinase-3 (Sus scrofa) (UniProt B2LUN4+I6LNT8); assay: Inhibition of pig GSK3 alpha/beta assessed as residual activity at 16 uM relative to control; type: protein assay
[9] = target: T2, Putative casein kinase I (Leishmania major) (UniProt O96999); assay: Inhibition of Leishmania major CK1 assessed as residual activity at 16 uM relative to control
T2 sequence (whole entry): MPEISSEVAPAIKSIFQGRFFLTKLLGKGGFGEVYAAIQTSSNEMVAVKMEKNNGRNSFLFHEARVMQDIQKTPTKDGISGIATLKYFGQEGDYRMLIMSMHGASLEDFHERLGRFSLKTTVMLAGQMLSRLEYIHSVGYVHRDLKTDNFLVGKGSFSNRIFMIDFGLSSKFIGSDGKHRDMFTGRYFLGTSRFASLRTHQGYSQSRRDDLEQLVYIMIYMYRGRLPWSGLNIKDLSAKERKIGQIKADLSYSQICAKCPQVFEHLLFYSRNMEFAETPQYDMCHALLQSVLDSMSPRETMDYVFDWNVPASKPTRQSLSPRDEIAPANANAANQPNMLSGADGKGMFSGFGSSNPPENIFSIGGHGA

[10] = target: Dual specificity tyrosine-phosphorylation-regulated kinase 1A (Rattus norvegicus) (UniProt Q63470); assay: Inhibition of rat DYRK1A assessed as residual activity at 16 uM relative to control
HCT-116 = assay: Cytotoxicity against human HCT116 cells up to 100 uM; type: functional, cell-based
U-87 MG = assay: Cytotoxicity against human U87MG cells up to 100 uM; type: functional, cell-based; details: U-87MG ATCC

Serine/threonine-protein kinase pim-1 (Homo sapiens), sequence (P11309 whole entry, looked up): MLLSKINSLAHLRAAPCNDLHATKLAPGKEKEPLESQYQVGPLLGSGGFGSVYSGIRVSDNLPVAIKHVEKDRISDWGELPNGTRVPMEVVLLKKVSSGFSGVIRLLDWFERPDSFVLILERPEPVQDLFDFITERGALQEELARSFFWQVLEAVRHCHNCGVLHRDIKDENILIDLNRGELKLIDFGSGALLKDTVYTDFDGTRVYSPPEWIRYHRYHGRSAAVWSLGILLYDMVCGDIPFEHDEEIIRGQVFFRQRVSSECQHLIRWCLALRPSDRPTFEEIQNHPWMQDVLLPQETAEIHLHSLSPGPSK
Aurora kinase B (Homo sapiens), sequence (Q96GD4 whole entry): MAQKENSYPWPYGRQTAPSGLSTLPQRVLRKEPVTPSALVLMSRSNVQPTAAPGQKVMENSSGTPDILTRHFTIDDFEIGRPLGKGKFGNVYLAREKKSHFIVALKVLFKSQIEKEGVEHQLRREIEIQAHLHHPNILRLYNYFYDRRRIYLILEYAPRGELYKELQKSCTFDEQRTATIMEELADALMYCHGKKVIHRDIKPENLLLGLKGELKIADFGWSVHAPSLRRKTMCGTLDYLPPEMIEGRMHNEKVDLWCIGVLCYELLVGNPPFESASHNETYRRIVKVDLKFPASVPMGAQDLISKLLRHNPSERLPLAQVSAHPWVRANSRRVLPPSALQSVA
Cyclin-dependent kinase 5/CDK5 activator 1 (Homo sapiens), sequence (Q00535 whole entry): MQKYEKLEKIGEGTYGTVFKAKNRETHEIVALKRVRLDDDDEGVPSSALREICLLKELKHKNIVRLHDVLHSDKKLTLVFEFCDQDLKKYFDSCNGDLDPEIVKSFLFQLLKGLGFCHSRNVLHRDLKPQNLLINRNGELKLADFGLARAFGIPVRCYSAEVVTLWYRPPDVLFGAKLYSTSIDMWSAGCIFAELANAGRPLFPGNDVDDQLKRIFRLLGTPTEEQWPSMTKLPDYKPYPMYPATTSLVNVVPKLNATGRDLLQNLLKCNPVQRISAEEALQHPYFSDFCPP
Cyclin-dependent kinase 5/CDK5 activator 1 (Homo sapiens), sequence (Q15078 99-307 partner limits assumed): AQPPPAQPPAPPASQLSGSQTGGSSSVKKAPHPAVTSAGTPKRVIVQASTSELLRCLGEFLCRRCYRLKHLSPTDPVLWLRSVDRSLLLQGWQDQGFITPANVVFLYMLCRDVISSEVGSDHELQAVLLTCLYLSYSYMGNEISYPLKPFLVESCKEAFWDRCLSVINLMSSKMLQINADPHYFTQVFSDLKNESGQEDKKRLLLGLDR
Receptor-interacting serine/threonine-protein kinase 3 (Homo sapiens), sequence (Q9Y572 whole entry, looked up): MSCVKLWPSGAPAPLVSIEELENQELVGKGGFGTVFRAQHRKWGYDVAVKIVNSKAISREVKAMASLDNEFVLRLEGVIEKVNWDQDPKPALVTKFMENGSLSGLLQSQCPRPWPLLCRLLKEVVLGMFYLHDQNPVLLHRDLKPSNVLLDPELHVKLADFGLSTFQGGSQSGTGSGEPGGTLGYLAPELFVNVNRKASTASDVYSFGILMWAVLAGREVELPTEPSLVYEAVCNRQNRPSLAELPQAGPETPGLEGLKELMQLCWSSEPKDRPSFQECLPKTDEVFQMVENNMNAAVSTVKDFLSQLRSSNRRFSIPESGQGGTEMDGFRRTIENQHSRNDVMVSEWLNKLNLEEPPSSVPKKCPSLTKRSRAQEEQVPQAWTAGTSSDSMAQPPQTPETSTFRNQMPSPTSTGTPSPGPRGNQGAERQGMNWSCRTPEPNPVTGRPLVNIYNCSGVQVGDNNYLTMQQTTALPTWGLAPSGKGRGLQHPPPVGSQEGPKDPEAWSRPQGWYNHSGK

Activity [1]: > 60%
Activity [2]: > 60%
Activity [3]: > 60%
Activity [4]: > 60%
Activity [5]: > 60%
Activity [6]: > 60%
Activity (Leishmania donovani): > 60%
Activity [7]: > 60%
Activity [8]: > 60%
Activity [9]: > 60%
Activity [10]: > 60%
Structure (SMILES): O=C1OC2(C(=O)Nc3ccccc32)C2=C1NCCS2(=O)=O (stereo not drawn)
Activity (Pseudomonas aeruginosa): inactive
Activity (Enterococcus faecalis): inactive
Activity (Streptococcus pneumoniae): inactive
Activity (Klebsiella pneumoniae): inactive
Activity (Escherichia coli): inactive
Activity (HCT-116): inactive
Activity (U-87 MG): inactive
